Measurements: ChEMBL document CHEMBL4813996, “Design and development of 1,3,5-triazine derivatives as protective agent against spinal cord injury in rat via inhibition of NF-ĸB” (Bioorg Med Chem Lett, 2021)
One block for each compound: values may come before it. The source made the active and inactive calls. No cut-off for these calls is given here.

Columns and labels:
[1] = Inhibition of NFkappaB transcriptional activity in LPS-stimulated mouse RAW264.7 cells
Outline: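 IC50 for inhibition of NF-κB transcription, reported as mean ± SD from at least three independent assays.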

Rattus norvegicus [2] = assay: Neuroprotective activity in ip dosed contusion injury induced Sprague-Dawley rat SCI model assessed as restoration of motor functions administered once daily for 14 days; assay type: functional, organism-based; settings: dose 10-30 mg/kg, time 14.0 day
Outline: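 Spinal cord contusion made by weight drop, a rod dropped onto the cord. Dosing at 10, 20 and 30 mg/kg i.p., suspended in 2% CMC, once daily for 14 days. Motor function scored on the BBB scale on days 1, 4, 7, 10 and 14. Mean ± SEM from three independent experiments, one-way ANOVA with Tukey post hoc test, compared with sham and SCI groups.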

Rattus norvegicus [3] = assay: Neuroprotective activity in contusion injury induced Sprague-Dawley rat SCI model assessed as improvement in ratio of wet to dry spinal cord weight at 10 to 30 mg/kg, ip administered once daily for 14 days; assay type: functional, organism-based; settings: dose 10-30 mg/kg, time 14.0 day
Outline: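 Weight-drop contusion SCI, with a rod dropped on the cord. Rats given 10, 20 or 30 mg/kg i.p. in 2% CMC once a day for 14 days. Ratio of wet to dry spinal cord weight measured 24 h post-SCI. Mean ± SEM of three independent experiments, one-way ANOVA with Tukey test.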

Rattus norvegicus [4] = assay: Neuroprotective activity in contusion injury induced Sprague-Dawley rat SCI model assessed as reduction in edema in spinal cord at 10 to 30 mg/kg, ip administered once daily for 14 days by H and E staining based assay; assay type: functional, organism-based; settings: dose 10-30 mg/kg, time 14.0 day
Outline: (§1)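 Rats with SCI from weight-drop contusion received 10, 20 or 30 mg/kg i.p., suspended in 2% CMC, daily for 14 days. Spinal cord tissue sections stained with H&E for histopathology and edema. Three independent experiments, mean ± SEM, one-way ANOVA with Tukey post hoc test.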

Rattus norvegicus [5] = assay: Neuroprotective activity in contusion injury induced Sprague-Dawley rat SCI model assessed as inhibition of morphological changes in spinal cord at 10 to 30 mg/kg, ip administered once daily for 14 days by H and E staining based assay; assay type: functional, organism-based; settings: dose 10-30 mg/kg, time 14.0 day; outline: as §1
Rattus norvegicus [6] = assay: Neuroprotective activity in contusion injury induced Sprague-Dawley rat SCI model assessed as restoration of tissue histopathology in spinal cord at 10 to 30 mg/kg, ip administered once daily for 14 days by H and E staining based assay; assay type: functional, organism-based; settings: dose 10-30 mg/kg, time 14.0 day; outline: as §1
Rattus norvegicus [7] = assay: Neuroprotective activity in ip dosed Sprague-Dawley rat SCI model assessed as increase in nissl bodies administered once daily for 14 days by Nissl staining based assay; assay type: functional, organism-based; settings: dose 10-30 mg/kg, time 14.0 day
Outline: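 Contusion SCI by weight drop. Treatment at 10, 20 or 30 mg/kg i.p. in 2% CMC once daily for 14 days. Neuronal damage assessed by Nissl staining of the spinal cord, with Nissl bodies quantified. Mean ± SEM from three independent experiments.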

Rattus norvegicus [8] = assay: Neuroprotective activity in Sprague-Dawley rat SCI model assessed as increase in GSH level at 10 to 30 mg/kg, ip administered once daily for 14 days; assay type: functional, organism-based; settings: dose 10-30 mg/kg, time 14.0 day
Outline: (§2)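 Spinal cord of weight-drop contusion SCI rats dosed at 10, 20 or 30 mg/kg i.p. in 2% CMC daily for 14 days. Oxidative stress indices MDA, GSH and SOD measured in spinal cord. Mean ± SEM, three independent experiments, one-way ANOVA with Tukey test against sham and SCI groups.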

Rattus norvegicus [9] = assay: Neuroprotective activity in Sprague-Dawley rat SCI model assessed as increase in SOD level at 10 to 30 mg/kg, ip administered once daily for 14 days; assay type: functional, organism-based; settings: dose 10-30 mg/kg, time 14.0 day; outline: as §2
Rattus norvegicus [10] = assay: Neuroprotective activity in Sprague-Dawley rat SCI model assessed as reduction in MDA level at 10 to 30 mg/kg, ip administered once daily for 14 days; assay type: functional, organism-based; settings: dose 10-30 mg/kg, time 14.0 day; outline: as §2
Rattus norvegicus [11] = assay: Neuroprotective activity in Sprague-Dawley rat SCI model assessed as reduction in IL-1beta level at 10 to 30 mg/kg, ip administered once daily for 14 days by ELISA; assay type: functional, organism-based; settings: dose 10-30 mg/kg, time 14.0 day
Outline: (§3)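 After weight-drop contusion SCI, rats received 10, 20 or 30 mg/kg i.p. as a 2% CMC suspension once daily for 14 days. TNF-α, IL-1β and IL-6 levels determined by ELISA. Mean ± SEM from three independent experiments, one-way ANOVA followed by Tukey post hoc test.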

Rattus norvegicus [12] = assay: Neuroprotective activity in Sprague-Dawley rat SCI model assessed as reduction in IL-6 level at 10 to 30 mg/kg, ip administered once daily for 14 days by ELISA; assay type: functional, organism-based; settings: dose 10-30 mg/kg, time 14.0 day; outline: as §3
Rattus norvegicus [13] = assay: Neuroprotective activity in Sprague-Dawley rat SCI model assessed as reduction in TNFalpha level at 10 to 30 mg/kg, ip administered once daily for 14 days by ELISA; assay type: functional, organism-based; settings: dose 10-30 mg/kg, time 14.0 day; outline: as §3
Rattus norvegicus [14] = assay: Neuroprotective activity in Sprague-Dawley rat SCI model assessed as reduction in NFkappaB expression in spinal cord at 10 to 30 mg/kg, ip administered once daily for 14 days by Western blot analysis; assay type: functional, organism-based; settings: dose 10-30 mg/kg, time 14.0 day
Outline: (§4)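 Weight-drop contusion SCI rats treated with 10, 20 or 30 mg/kg i.p. in 2% CMC daily for 14 days. Spinal cord tissue analysed by western blot for NF-κB, p-IκBα and TLR4, with band quantification. Mean ± SEM of three independent experiments.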

Rattus norvegicus [15] = assay: Neuroprotective activity in Sprague-Dawley rat SCI model assessed as reduction in TLR4 expression in spinal cord at 10 to 30 mg/kg, ip administered once daily for 14 days by Western blot analysis; assay type: functional, organism-based; settings: dose 10-30 mg/kg, time 14.0 day; outline: as §4
Rattus norvegicus [16] = assay: Neuroprotective activity in Sprague-Dawley rat SCI model assessed as reduction in IkappaBalpha expression in spinal cord at 10 to 30 mg/kg, ip administered once daily for 14 days by Western blot analysis; assay type: functional, organism-based; settings: dose 10-30 mg/kg, time 14.0 day; outline: as §4

SMILES: COc1ccc(N2CCN(Cc3ccc(C(=O)Nc4nc(C)nc(Nc5nccc(-c6nccs6)n5)n4)cc3)CC2)cc1
IC50 [1]: 87.3 µM

SMILES: Cc1nc(NC(=O)c2ccc(CN3CCN(c4ccccc4)CC3)cc2)nc(Nc2nccc(-c3nccs3)n2)n1
IC50 [1]: 136 µM

SMILES: C[C@@H]1C[C@H]2[C@@H]3CCC4=CC(=O)C=C[C@]4(C)[C@@]3(F)[C@@H](O)C[C@]2(C)[C@@]1(O)C(=O)CO [DEXAMETHASONE]
IC50 [1]: 0.92 µM

SMILES: Cc1ccc(NC(=O)c2ccc(CN3CCN(C)CC3)cc2)cc1Nc1nccc(-c2cccnc2)n1 [IMATINIB]
IC50 [1]: 1.34 µM

Further lines, with some results ahead:

IC50 [1]: 3.21 µM
SMILES: Cc1nc(NC(=O)c2ccc(CN3CCN(c4ccc(Br)cc4)CC3)cc2)nc(Nc2nccc(-c3nccs3)n2)n1

IC50 [1]: 54.2 µM
SMILES: Cc1nc(NC(=O)c2ccc(CN3CCN(c4ccc(O)cc4)CC3)cc2)nc(Nc2nccc(-c3nccs3)n2)n1

IC50 [1]: 1.04 µM
SMILES: Cc1nc(NC(=O)c2ccc(CN3CCN(c4ccc(Cl)cc4)CC3)cc2)nc(Nc2nccc(-c3nccs3)n2)n1
Activity (Rattus norvegicus [2]): Dose-Dependent Effect
Activity (Rattus norvegicus [3]): Active
Activity (Rattus norvegicus [4]): Active
Activity (Rattus norvegicus [5]): Active
Activity (Rattus norvegicus [6]): Active
Activity (Rattus norvegicus [7]): Dose-Dependent Effect
Activity (Rattus norvegicus [8]): Active
Activity (Rattus norvegicus [9]): Active
Activity (Rattus norvegicus [10]): Active
Activity (Rattus norvegicus [11]): Active
Activity (Rattus norvegicus [12]): Active
Activity (Rattus norvegicus [13]): Active
Activity (Rattus norvegicus [14]): Active
Activity (Rattus norvegicus [15]): Active
Activity (Rattus norvegicus [16]): Active

IC50 [1]: 9.9 µM
SMILES: Cc1ccc(N2CCN(Cc3ccc(C(=O)Nc4nc(C)nc(Nc5nccc(-c6nccs6)n5)n4)cc3)CC2)cc1

IC50 [1]: 6.12 µM
SMILES: Cc1nc(NC(=O)c2ccc(CN3CCN(c4ccc([N+](=O)[O-])cc4)CC3)cc2)nc(Nc2nccc(-c3nccs3)n2)n1
